Results from PubChem BioAssay AID2655 (Broad Institute, 2010).

System: human platelets, SFLLRN-induced actin polymerization, FITC-phalloidin flow
Test: blockers of PAR1 peptide-driven F-actin formation – cell-based, FITC-phalloidin flow cytometry, human platelets, selectivity assay for platelet granule secretion inhibitor project, late-stage follow-up (AID 2655)
Conditions: at 10 µM; stronger effect = higher value
How it was run: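 material = Gel-filtered platelets | also added = SFLLRN at 5 µM, or no SFLLRN | compound = single 10 µM compound dose, 0.3% DMSO vehicle | times = 20 min compound, 15 min SFLLRN, 37 °C | technique = FITC-phalloidin flow cytometry in fixed, permeabilized platelets | control set = 0.3% DMSO vehicle samples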

Row | SMILES | inhibition
1 | CCCC(=O)Nc1cccc(NC(=O)c2ccccc2Br)c1 | 80.4%
2 | O=C(Nc1cccc(NC(=O)c2ccccc2Cl)c1)c1ccco1 | 71.4%
